High-throughput results deposited in PubChem BioAssay by Sanford-Burnham Center for Chemical Genomics.
The list is not random: actives were taken first. Their share in the collection is about 4.4%.
MPTP inh = mitochondrial permeability transition pore inhibitors, primary screen, biochemical, isolated mouse mitochondria, absorbance | Ca2+ swelling absorbance, 30 min | inhibition, % at 10 µM | 1.4% of 360,000 active;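 active = inhibition of 50% or more, scaled per plate between neutral and stimulator controls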;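 also: 0% = DMSO wells given calcium and 100% = 1 mM EGTA wells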
NR3A LBD binder = binders of NR3A ligand-binding domain, primary screen, biophysical, differential scanning fluorimetry, uHTS | Glutamate receptor ionotropic, NMDA 3A (GRIN3A) ligand-binding domain | NR3A LBD differential scanning fluorimetry, Tm shift; 0% = protein alone, 100% = glycine-bound protein | Tm shift relative to glycine control, % at 25 µM | 2.5% of 340,000 active;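 active = melting temperature shift of at least 10% of the positive control shift, at one fixed dose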
EBI2 block = EBI2 receptor antagonists, beta-arrestin recruitment, primary screen, cell-based, luminescence, 7a,25-OHC stimulation, uHTS; G-protein coupled receptor 183 (Homo sapiens), P32249; 7a,25-OHC stimulated; inhibition, % at 5 µM; 0.81% of 360,000 active; AID 651636, 2012; in the data active = inhibition above about 38%;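 also: enzyme fragment complementation signal reports receptor beta-arrestin coupling in cells; 0% = agonist plus DMSO wells and 100% = wells without agonist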
Target sequence (P32249 whole entry, looked up, the tested form may be a part): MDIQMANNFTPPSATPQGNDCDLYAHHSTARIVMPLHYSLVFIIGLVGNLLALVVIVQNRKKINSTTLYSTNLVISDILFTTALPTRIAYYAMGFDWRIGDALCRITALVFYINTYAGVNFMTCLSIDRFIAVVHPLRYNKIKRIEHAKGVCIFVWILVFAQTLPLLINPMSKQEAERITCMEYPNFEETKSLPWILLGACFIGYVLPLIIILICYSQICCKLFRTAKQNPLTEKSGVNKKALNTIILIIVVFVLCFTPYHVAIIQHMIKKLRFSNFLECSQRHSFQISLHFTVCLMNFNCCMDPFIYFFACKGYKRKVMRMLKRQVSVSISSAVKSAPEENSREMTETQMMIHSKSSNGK
SENP1 inh = human SENP1 catalytic domain inhibitors, primary screen, biochemical, FRET, uHTS; 0.21% of 360,000 active; recombinant SENP1 catalytic domain, CyPet-SUMO1-YPet FRET cleavage; Sentrin-specific protease 1 (Homo sapiens), Q9P0U3; inhibition, % at 10 µM;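 active = inhibition at least 30% at 10 µM, raw YFP signal under a set limit, fluorescence ratio 0.5 to 1.5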;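 also: 0% = enzyme with DMSO and 100% = no enzyme wells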
Target sequence (Q9P0U3 419-644 limits assumed): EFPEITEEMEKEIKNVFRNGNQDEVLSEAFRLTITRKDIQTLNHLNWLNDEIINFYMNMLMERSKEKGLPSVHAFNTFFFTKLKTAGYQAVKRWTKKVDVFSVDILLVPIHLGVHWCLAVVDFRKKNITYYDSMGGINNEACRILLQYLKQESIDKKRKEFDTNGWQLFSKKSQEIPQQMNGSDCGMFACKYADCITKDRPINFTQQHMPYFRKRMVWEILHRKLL
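Test system: recombinant human SENP1 catalytic domain, His6-tagged / Medium: pH 8 Tris buffer with EDTA, NaCl, BME, BSA, NP40, catalase / Also added: SUMO1 FRET substrate flanked by Cypet and Ypet, 25 nM / Times: 50 min reaction at room temperature / Signal: FRET, CFP and YFP emission / Control set: no-enzyme low control and enzyme-plus-DMSO high control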
The depositor's hits bear a star.

`COc1ccc(N=C2NC(=O)/C(=C/c3ccc(O)c(OC)c3)S2)cc1` gave MPTP inh -22.0, NR3A LBD binder 19.8*, EBI2 block -31.5 and SENP1 inh 36.0.
For C=CCOc1ccc(/C=C/C(=O)OCC(=O)N2CCN(S(=O)(=O)c3ccc(C)cc3C)CC2)cc1 the results were MPTP inh -0.5, NR3A LBD binder 18.8*, EBI2 block 14.7 and SENP1 inh 1.8.
`CC(=NNc1nc2ccccc2s1)c1ccncn1` gave MPTP inh 1.0, NR3A LBD binder -1.7, EBI2 block 55.1* and SENP1 inh 4.1.
For N/C(=N\OC(=O)c1ccc(Br)cc1)c1ccccc1 the results were MPTP inh 0.3, NR3A LBD binder -5.1, EBI2 block -1.0 and SENP1 inh 3.9.
Cc1noc(C)c1C(=O)OCC(=O)NC1CC1 was read as MPTP inh -1.6, NR3A LBD binder 16.3*, EBI2 block -7.6 and SENP1 inh 1.2.
CCOC(=O)COc1ccc(Br)cc1/C=C/c1[nH]c(=O)[nH]c(=O)c1[N+](=O)[O-] was read as MPTP inh 0.4, NR3A LBD binder 161.1*, EBI2 block 3.4 and SENP1 inh 3.1.
For COC(=O)Cc1cc(=O)n2[nH]c(C)nc2n1 the results were MPTP inh -0.9, NR3A LBD binder 0.5, EBI2 block -14.2 and SENP1 inh 2.7.
CC1CCCN(S(=O)(=O)c2cccc([N+](=O)[O-])c2)C1 (stereo unspecified) was read as MPTP inh -0.2, NR3A LBD binder 0.9, EBI2 block -8.2 and SENP1 inh 1.2.
`COc1ccccc1NC(=O)CSc1nccn1Cc1ccccc1` gave MPTP inh 1.1, NR3A LBD binder -1.7, EBI2 block 0.3 and SENP1 inh 2.7.
Screening COC(=O)[C@@]1(Cc2ccc(F)cc2)[C@H]2C(CC(=O)C(=O)N3CCCC3)C(=O)C[C@H]2CN1C(=O)c1ccccc1 (stereo partly specified) returned MPTP inh -1.5, EBI2 block -11.8 and SENP1 inh 0.3.
O=C(Oc1ccc(C(=S)N2CCCCC2)cc1)c1ccccc1F was read as MPTP inh -0.7, NR3A LBD binder 38.9*, EBI2 block -3.3 and SENP1 inh 1.5.
`CCSc1nnc(-c2ccc(Cl)cc2Cl)o1` gave MPTP inh -0.1, NR3A LBD binder 15.7*, EBI2 block 0.2 and SENP1 inh 3.5.
O=C(CSc1nc(Nc2ccccc2)nc(N2CCOCC2)n1)Nc1cccc([N+](=O)[O-])c1 was read as MPTP inh 7.0, NR3A LBD binder 16.7*, EBI2 block -6.2 and SENP1 inh 0.9.
For Cn1c(SCC(=O)Nc2cccc(F)c2)nnc1-c1cc2ccccc2o1 the results were MPTP inh -0.2, NR3A LBD binder 11.0*, EBI2 block 7.5 and SENP1 inh 1.0.
For O=C(c1ccccc1)c1nn(-c2ccccc2)c(=O)cc1C(F)(F)F the results were MPTP inh 1.4, NR3A LBD binder 12.2*, EBI2 block -1.5 and SENP1 inh 1.1.
`CCSc1c([N+](=O)[O-])c(=O)n(-c2ccccc2)c2ccccc12` gave MPTP inh 3.0, NR3A LBD binder 0.3, EBI2 block -21.6 and SENP1 inh -2.2.
Screening Cn1c(NCC(O)c2ccccc2)nc2c1c(=O)n(Cc1ccc(Cl)cc1)c(=O)n2C (stereo unspecified) returned MPTP inh -3.4, NR3A LBD binder -15.4, EBI2 block 1.3 and SENP1 inh -2.9.
For Clc1cccc(/C=N/Nc2ncnc3ccccc23)c1 the results were MPTP inh 0.6, NR3A LBD binder 14.1*, EBI2 block -6.4 and SENP1 inh 1.1.
`CN(C)c1ccc(C(=O)/C=C/c2ccccc2)cc1` gave MPTP inh 4.7, NR3A LBD binder -0.8, EBI2 block 76.0* and SENP1 inh 19.6.
For COc1cc(OC)c(NC(=O)c2cccc(F)c2)cc1Cl the results were MPTP inh 0.9, NR3A LBD binder -10.5, EBI2 block 4.1 and SENP1 inh 2.7.
CCOC(=O)c1sc(/N=C/c2ccc(O)cc2O)cc1C was read as MPTP inh 0.7, NR3A LBD binder 14.4*, EBI2 block -9.1 and SENP1 inh -1.4.
CC1(C)CC[C@]2(C(=O)O[C@@H]3OC(CO)[C@@H](O)[C@H](O)[C@H]3O)CC[C@]3(C)C(=CCC4[C@@]5(C)CC[C@H](O[C@@H]6OC(C(=O)O)[C@@H](O)[C@H](O)[C@H]6O)C(C)(C)C5CC[C@]43C)[C@@H]2C1 (stereo partly specified) was read as MPTP inh 0.2, NR3A LBD binder 0.3, EBI2 block -1.9 and SENP1 inh 1.6.
For COc1ccc2ccccc2c1/C=N/NC(=O)c1ccccc1F the results were MPTP inh -0.5, NR3A LBD binder 1.9, EBI2 block 9.8 and SENP1 inh 3.3.
Cc1cc(C)cc(C(=O)Nc2cccnc2)c1 was read as MPTP inh -0.2, NR3A LBD binder 0.3, EBI2 block 4.3 and SENP1 inh -0.9.
O=C(CCN1CCN(CCO)CC1)Nc1ccc(OCc2ccccc2)cc1 was read as MPTP inh 1.0, NR3A LBD binder 0.6, EBI2 block -2.4 and SENP1 inh 0.6.
For COc1ccc(OCC(=O)O/N=C(\N)Cc2ccc(Cl)cc2)cc1 the results were MPTP inh 0.6, NR3A LBD binder 14.6*, EBI2 block 8.5 and SENP1 inh 0.6.
CC1CN(C(=S)SCCN2C(=O)CCC2=O)CC(C)O1 (stereo unspecified) was read as MPTP inh -1.3, NR3A LBD binder -1.4, EBI2 block -9.2 and SENP1 inh 1.3.
O=C(COC(=O)c1ccc(NS(=O)(=O)c2cccs2)cc1O)Nc1nc2ccccc2s1 was read as MPTP inh 11.2, NR3A LBD binder 18.6*, EBI2 block 3.0 and SENP1 inh -1.6.
For NC(=O)c1sc2cc(C(F)(F)F)cnc2c1-c1cccs1 the results were MPTP inh -0.3, NR3A LBD binder 21.3*, EBI2 block -4.7 and SENP1 inh -69.6.
`COc1cccc(OCC(=O)N2CCC3(CC2)CC(=O)c2ccccc2O3)c1` gave MPTP inh -0.4, NR3A LBD binder 1.6, EBI2 block 36.0 and SENP1 inh -0.6.
Screening Nc1nonc1-n1nnc(C(=O)N/N=C/c2cccnc2)c1CSc1ccc(Cl)cc1 returned MPTP inh 0.8, NR3A LBD binder 12.5*, EBI2 block 0.0 and SENP1 inh 1.9.
For Cc1cccc(-c2nc3c(s2)CCc2onc(-c4ccc(Br)cc4)c2-3)c1 the results were MPTP inh 1.8, NR3A LBD binder 0.0, EBI2 block -7.6 and SENP1 inh -0.2.
